# Screening results from PubChem BioAssay.
# RGS4 inh: RGS4 inhibitors, primary screen, cell-based, HEK293 M3R inducible RGS4, calcium flux | Regulator of G-protein signaling 4 (Homo sapiens), P49798 | Fluo-4 calcium flux; hits give high values; triggered by carbachol at its EC20 | B-score at 10 µM | 310,000 compounds, 0.45% hits;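 active = B-score, a plate-corrected calcium signal, over three deviations above library mean, with baseline fluorescence within five deviations of library mean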;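 note: RGS4 expression induced by doxycycline in cells with stable M3 receptor; B-score is computed from the integrated fluorescence ratio over baseline after carbachol; higher B-score means a larger calcium signal and so more RGS4 inhibition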
# Target sequence (P49798 whole entry, looked up): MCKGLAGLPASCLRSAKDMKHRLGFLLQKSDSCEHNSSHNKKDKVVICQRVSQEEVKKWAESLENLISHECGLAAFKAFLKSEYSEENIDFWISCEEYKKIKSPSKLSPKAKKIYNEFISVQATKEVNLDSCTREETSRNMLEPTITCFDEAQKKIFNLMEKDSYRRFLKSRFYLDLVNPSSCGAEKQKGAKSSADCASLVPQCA
# MrgX1 antagonist: antagonists of human MrgX1 receptor, primary screen, HEK293 cells, Fluo-4 calcium flux | 310,000 compounds, 1.3% hits | B-score at 10 µM | BAM8-22 antagonism; hits give low values | Mas-related G-protein coupled receptor member X1 (Homo sapiens), Q96LB2 | AID 588676, 2011;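 active = calcium-response B-score plate-corrected more than 3 library SD below zero, starting fluorescence within 5 deviations, no agonist response on first addition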;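 note: peak minus trough fluorescence over baseline after final BAM8-22 challenge near maximal dose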
# RGS4 act: RGS4 potentiators or activators, primary screen, cell-based, HEK293 M3R inducible RGS4, calcium flux | carbachol calcium flux Fluo4; hits give low values | B-score at 10 µM | 310,000 compounds, 0.92% hits | AID 463111, 2010;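 active = B-score of the integrated calcium signal more than 4 SD below the library mean, with starting fluorescence not abnormally high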;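 note: negative B-score means reduced calcium response which marks RGS4 activation or potentiation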
#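 System: HEK293 FlpIn-TREx cells, stable M3R, doxycycline-inducible RGS4. Timing: overnight RGS4 induction, 30 min dye load 37 °C, 20 min compound RT. Also added: carbachol, ECmax concentration. Measured by: Fluo4 fluorescence kinetic imaging of calcium. Evaluation: integrated calcium ratio converted to B score.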
# MrgX1 ag: agonists of human MrgX1 receptor, primary screen, HEK293 cells, Fluo-4 calcium flux. Mas-related G-protein coupled receptor member X1 (Homo sapiens), Q96LB2. Fluo-4 calcium fluorescence, agonist mode; hits give high values. B-score at 10 µM. 310,000 compounds, 0.44% hits;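 active = calcium response B-score plate-corrected fluorescence ratio at least 3 library SD, with starting fluorescence B-score inside 5 SD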
#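 Material: HEK293 cells stably expressing human MrgX1 receptor | Quantity: 15,000 cells per well | Times: Cells plated overnight, dye loaded 0.5 h 37 °C, 0.5 h room temperature | Measured by: Kinetic Fluo-4 NW fluorescence of intracellular calcium | Control set: Positive and negative controls per plate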
# MrgX1 allo act: positive allosteric modulators of MrgX1, primary screen, HEK293 cells, Fluo-4 calcium flux; B-score at 10 µM; 310,000 compounds, 0.63% hits; FDSS; hits give high values;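 active = plate-corrected calcium response at least 3 library SD above typical, normal starting fluorescence, not activating the receptor alone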;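 note: compound read alongside a low EC10 to EC30 dose of BAM8-22 agonist; peak minus trough fluorescence over baseline measured at the second addition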
# RGS4 activ val: reduced carbachol calcium response, RGS4-induced M3R cells, confirmation, RGS4 activator project, cell-based, HEK293 M3R/RGS4 inducible, calcium flux, duplicate. shares compounds with RGS4 act. carbachol calcium flux Fluo4. inhibition, % at 10 µM. 1,100 compounds, 89% hits. AID 602282, 2012;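 active = inhibition above 3 SD of the buffer control wells, cut at about 41% in these data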;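 note: signal is the integrated peak-minus-minimum Fluo4 fluorescence over baseline ratio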
# RGS4 act ctr: activity in cells without induced RGS4 expression; AID 602283; 1,100 compounds, 82% hits; shares compounds with RGS4 act; inhibition, % at 10 µM; HEK293 M3R non-induced RGS4, Fluo4 calcium flux; after carbachol challenge at its EC90;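 active = inhibition exceeding 3 SD of buffer-only control wells, cut at about 26% in these data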;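 note: percent drop in integrated peak-minus-baseline over baseline Fluo4 ratio after carbachol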
# Active calls of the source: *; i = inactive; nt = not tested or not shown. In the library only some 3.5% were active in any assay of this set; here they are far more common.
SMILES,RGS4 inh,MrgX1 antagonist,RGS4 act,MrgX1 ag,MrgX1 allo act,RGS4 activ val,RGS4 act ctr
CCOC(=O)C1=C(C)N=C2SC(C)C(=O)N2C1c1cccc(F)c1 (configuration not stated),i,i,-8.1*,i,i,0,0
O=[N+]([O-])c1cccc(-c2ccc(/C=N/Nc3nc(N4CCCCC4)nc(N4CCCCC4)n3)o2)c1,i,i,-13*,i,i,81*,84*
CC(NC(=O)c1cccc(S(=O)(=O)N2CCN(C)CC2)c1)c1ccc(Cl)cc1Cl (configuration not stated),i,i,i,i,i,nt,nt
COc1ccc(OCC(O)Cn2cnc(-c3ccc(Br)cc3)c2)cc1 (configuration not stated),i,i,i,i,i,nt,nt
O=C(c1cnn2c(C(F)(F)F)cc(-c3ccccc3)nc12)N1CCCCC1c1cccnc1 (configuration not stated),i,i,i,i,i,nt,nt
CSc1ccc(CN2CCN(C3CCCC3)C(CCO)C2)cc1 (configuration not stated),i,i,-8.9*,i,i,88*,60*
CC(NS(=O)(=O)c1ccc2c(c1)c(=O)n(C)c(=O)n2C)C(=O)NC1CCCCC1 (configuration not stated),i,i,i,i,i,nt,nt
COc1ccc(-c2csc3ncnc(N4CCN(c5ccccc5[N+](=O)[O-])CC4)c23)cc1,i,i,-7.3*,i,i,nt,nt
CCOC(=O)c1cc2c(ccn2C)n1Cc1cc(C)ccc1C,i,i,-8*,i,i,85*,30*
COc1ccc(CCC(C)NC2C3CC4CC(C3)CC2C4)cc1 (configuration not stated),i,nt,-8.8*,nt,nt,92*,87*
Cc1ccccc1C(=O)/C=C1/SCC(=O)N1C,i,i,i,i,i,nt,nt
O=C(Nc1cccc(S(=O)(=O)N2CCOCC2)c1)c1ccc2c(=O)n3c(nc2c1)CCCCC3,i,i,-7.3*,i,i,nt,nt
O=C(Nc1ccc(F)cc1)Nc1nnc(Cc2ccccc2F)s1,i,i,i,i,i,nt,nt
OCC1(Cc2ccccc2C(F)(F)F)CCN(Cc2ccc3c(c2)CCO3)CC1,i,i,-10*,i,i,55*,84*
CSc1cccc(NC(=O)NNC(=O)C2CCN(S(=O)(=O)N(C)C)CC2)c1,i,i,i,i,i,nt,nt
NS(=O)(=O)c1ccc(CNC(=O)/C=C/c2ccc(Cl)c(Cl)c2)cc1,i,i,i,i,i,nt,nt
COCc1ccc(C(=O)N(C)C2CCCN(Cc3ccccc3F)C2)o1 (configuration not stated),i,i,-8.6*,i,i,56*,0
CC(=O)c1ccccc1NC(=O)c1ccc2c(c1)NC(=O)C(C)S2 (configuration not stated),i,i,i,i,i,nt,nt
CCC(=O)N1CCN(c2ccc(NC(=O)c3cc4ccccc4o3)cc2Cl)CC1,i,i,-7.5*,i,i,nt,nt
CCCCc1nc2cc(C(=O)N3CCCCC3CCNC(C)=O)ccc2o1 (configuration not stated),i,i,i,i,i,nt,nt
O=C(c1ccc2c(=O)n3c(nc2c1)CCCCC3)N1CCN(C(c2ccccc2)c2ccccc2)CC1,i,i,-7.7*,i,i,93*,92*
CC1CCN(S(=O)(=O)c2ccc3c(ccn3CCC(=O)NC(C)C)c2)CC1,i,i,-7.9*,i,i,0,0
Cn1c(=O)c(C(=O)NCCCc2ccccc2)c(O)c2ccccc21,i,i,i,i,i,nt,nt
